Assays:
[1] = system: Respiratory syncytial virus; assay: Inhibition of RSV by MTT assay; type: functional, organism-based; conditions: human respiratory syncytial virus
Summary of the method: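 HeLaM epithelial-like cells infected with RSV with or without a range of compound concentrations; viability read by MTT after 1 week incubation. OD measured spectrophotometrically and pEC50 derived. Virus, cell and cytotoxicity controls on every plate, reference compounds in every test; runs failing control criteria rejected.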

[2] = Cytotoxicity against human HeLaM cells by MTT assay; type: functional, M-HeLa
[3] = Half life in Sprague-Dawley rat lung; type: ADME, organism-based

Row | SMILES | EC50 [1] [nM] | pCC50 [2] | half-life [3] [h]
1 | Cc1cccc(NCc2ccc3nc(NC4CCN(C)CC4)n(Cc4nc(C)ccc4O)c3c2)c1 | 5.01 | 4.7 | 
2 | Cc1cccc(SCc2ccc3nc(NC4CCN(C)CC4)n(Cc4nc(C)ccc4O)c3c2)c1 | 251 | 4.4 | 
3 | Cc1ccc(O)c(Cn2c(NCCCN3CCOCC3)nc3ccc(CN(CCO)c4ccccc4)cc32)n1 | 3.16 | 4.3 | 
4 | Cc1ccc(O)c(Cn2c(NC3CCN(C)CC3)nc3ccc(C(O)c4ccccc4)cc32)n1 (stereo not given) | 158 | <4 | 
5 | Cc1ccc(O)c(Cn2c(NCCCN3CCOCC3)nc3ccc(CNc4ccccc4CCO)cc32)n1 | 0.794 | 4.7 | 20.1
6 | Cc1cccc(CCc2ccc3nc(NC4CCN(CCN)CC4)n(Cc4nc(C)ccc4O)c3c2)c1 | 1 | 4.9 | 
7 | Cc1cccc(/C=C/c2ccc3nc(NC4CCN(C)CC4)n(Cc4nc(C)ccc4O)c3c2)c1 | 501 | 5.6 | 
8 | Cc1cccc(NCc2ccc3nc(NCCCN4CCOCC4)n(Cc4nc(C)ccc4O)c3c2)c1 | 2.51 | 4.9 | 
9 | Cc1ccc(O)c(Cn2c(NC3CCN(C)CC3)nc3ccc(CN(C)c4ccccc4)cc32)n1 | 39.8 | 5.2 | 
10 | Cc1cc(C)cc(NCc2ccc3nc(NCCc4ccccc4)n(Cc4nc(C)ccc4O)c3c2)c1 | > 100000 | 4.4 | 
11 | Cc1cc(C)cc(NCc2ccc3nc(NCCCN4CCN(C)CC4)n(Cc4nc(C)ccc4O)c3c2)c1 | 3.98 | 5 | 
12 | Cc1ccc(O)c(Cn2c(NC3CCN(CC(N)C(C)C)CC3)nc3c(C)ccnc32)n1 (stereo not given) | 0.1 | 4.3 | 
13 | Cc1cc(C)cc(N(CCO)Cc2ccc3nc(NCCCN4CCOCC4)n(Cc4nc(C)ccc4O)c3c2)c1 | 0.501 | 4.4 | 19.6
14 | Cc1cc(C)cc(NCc2ccc3nc(NCCCN4CCOCC4)n(Cc4nc(C)ccc4O)c3c2)c1 | 1 | 5 | 13.7
15 | Cc1ccc(O)c(Cn2c(NC3CCN(CCN)CC3)nc3c(C)cccc32)n1 [JNJ 2408068] | 0.251 | <4 | 
16 | Cc1cccc(/C=C/c2ccc3nc(NC4CCN(CCN)CC4)n(Cc4nc(C)ccc4O)c3c2)c1 | 3.16 | 5.1 | 

Reference: ChEMBL document CHEMBL1142321, “Selection of a respiratory syncytial virus fusion inhibitor clinical candidate. 2. Discovery of a morpholinopropylaminobenzimidazole derivative (TMC353121)” (J Med Chem, 2008)
